We go through 1 molecule from ChEMBL document CHEMBL2331235, “Solphenazines A-F, glycosylated phenazines from Streptomyces sp. strain DL-93” (J Nat Prod, 2013).

Active and inactive are the calls of the source. The rule behind the calls is not given here.

For one experiment, the system named is Vero. The experiment in a line: Cytotoxicity against African green monkey Vero cells after 72 hrs by MTT assay. In kind it is cell-based. The following applies: Chlorocebus sabaeus. Summed up: (§1)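 Vero cells in MEM and HCT-116 cells in RPMI, each with 10% FBS, 1% penicillin–streptomycin and 1% Glutamax. Cells were seeded at 3.0 × 10^4 per well and left to adhere overnight. Medium was replaced, and compounds in DMSO were added to a final 150–0.1 μM. Cells were incubated 72 h at 37 °C in 4.5% CO2 (humidified), then viability was read by MTT.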

In another experiment the test system is Pseudomonas aeruginosa. In words: Antimicrobial activity against Pseudomonas aeruginosa ATCC 27853 by microbroth dilution assay. The experiment is classed as functional.
In experiment [1] the target is DNA topoisomerase 2-alpha (Homo sapiens) (UniProt P11388). In words: Inhibition of topoisomerase-2 (unknown origin)-mediated DNA cleavage […] by agarose gel electrophoresis. Summed up:
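Human Topo II cleavage assay: 5 units enzyme with 0.3 μg kDNA in the decatenation buffer without potassium glutamate, with etoposide as control. Reactions ran 10 min at 37 °C, then SDS to 1% for 10 min, then 40 mM EDTA and 100 μg/mL proteinase K for 1 h at 50 °C. Products were run on ethidium-containing 1.2% agarose. Linear DNA was compared with and without compound, at least in duplicate.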

Experiment [2] addresses T1, DNA topoisomerase 1 (Homo sapiens) (UniProt P11387).
T1 sequence (whole entry): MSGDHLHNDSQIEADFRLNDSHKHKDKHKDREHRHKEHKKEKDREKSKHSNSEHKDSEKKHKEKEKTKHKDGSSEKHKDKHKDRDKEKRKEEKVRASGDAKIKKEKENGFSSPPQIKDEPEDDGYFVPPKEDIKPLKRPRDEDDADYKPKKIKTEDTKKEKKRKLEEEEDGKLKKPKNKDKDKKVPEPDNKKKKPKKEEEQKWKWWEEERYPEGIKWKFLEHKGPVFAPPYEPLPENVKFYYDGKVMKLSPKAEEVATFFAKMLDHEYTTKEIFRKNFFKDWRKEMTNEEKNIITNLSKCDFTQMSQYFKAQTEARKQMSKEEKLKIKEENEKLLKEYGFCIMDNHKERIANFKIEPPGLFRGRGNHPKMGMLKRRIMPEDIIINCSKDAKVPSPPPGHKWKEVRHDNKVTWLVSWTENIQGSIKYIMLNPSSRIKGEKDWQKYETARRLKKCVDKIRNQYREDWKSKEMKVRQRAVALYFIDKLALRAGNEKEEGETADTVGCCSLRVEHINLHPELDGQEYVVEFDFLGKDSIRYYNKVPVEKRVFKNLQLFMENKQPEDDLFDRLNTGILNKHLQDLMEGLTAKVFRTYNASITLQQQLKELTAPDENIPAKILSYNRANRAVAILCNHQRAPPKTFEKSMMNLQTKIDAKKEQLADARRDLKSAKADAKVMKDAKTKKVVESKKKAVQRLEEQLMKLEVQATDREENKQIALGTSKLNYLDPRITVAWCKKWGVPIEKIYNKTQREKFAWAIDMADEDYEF
In words: Inhibition of topoisomerase-1 (unknown origin)-mediated DNA cleavage after 15 mins by agarose gel electrophoresis. The gist of the method: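 Topo I cleavage assay: 2 units Topo I with 0.3 μg pBR322 in the unwinding buffer, with camptothecin as control. Reactions ran 10 min at 37 °C, then SDS to 1% for 10 min, then 40 mM EDTA and 100 μg/mL proteinase K for 15 min at 37 °C. DNA was phenol-extracted and run on 1.2% agarose containing 0.5 μg/mL ethidium bromide. Nicked DNA was compared with and without compound, at least in duplicate.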

The target in experiment [3] is T2, Topoisomerase I (Bos taurus) (UniProt Q2HPH0).
T2 sequence (whole entry): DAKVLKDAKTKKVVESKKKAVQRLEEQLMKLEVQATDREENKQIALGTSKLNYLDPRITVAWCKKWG
In words: Inhibition of calf thymus topoisomerase-1-mediated supercoiled plasmid DNA relaxation after 15 mins by agarose gel electrophoresis. Summed up:
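Calf thymus Topo I (0.5 unit) with negatively supercoiled pBR322 (0.3 μg) in 50 mM Tris-HCl pH 7.5, 1 mM MgCl2, 0.5 mM DTT and 50 μg/mL BSA. Camptothecin was the control. Reactions ran 15 min at 37 °C and were stopped on ice with an EDTA/sarkosyl loading dye. Relaxed versus supercoiled DNA was resolved by agarose gel, in duplicate.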

Experiment [4] addresses T2, Topoisomerase I (Bos taurus). The experiment in a line: Inhibition of calf thymus topoisomerase-1-mediated DNA intercalation using relaxed pBR322 after 15 mins. The gist of the method:
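Unwinding (intercalation) assay: relaxed pBR322 (0.3 μg) with 1 unit calf thymus Topo I in 50 mM Tris-HCl pH 7.5, 1 mM MgCl2, 0.5 mM DTT and 50 μg/mL BSA. Compound was added in DMSO, with ethidium bromide as control. After 15 min at 37 °C, reactions were treated with SDS and proteinase K and phenol-extracted. DNA was run on 1.2% agarose in TAE, and supercoiled DNA was quantified after staining.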

Another experiment deals with Enterococcus faecalis. In words: Antimicrobial activity against vancomycin-resistant Enterococcus faecalis ATCC 51299 by microbroth dilution assay. In kind it is functional.
The test system of the next experiment is Bacillus spizizenii. In words: Antimicrobial activity against Bacillus subtilis ATCC 6633 by microbroth dilution assay. The experiment is classed as functional.
Experiment [5] deals with Streptomyces scabiei. In words: Antimicrobial activity against Streptomyces scabies NRRL B 2795 at 25 ug/disk after 2 days by disk diffusion assay. The experiment is classed as functional. The gist of the method:
(§2)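 S. scabies grown 5 days in liquid ISP2, diluted 1:10 in molten ISP2 agar. Paper discs carrying 25 μg compound (applied in 20 μL methanol) were set on a thin agar layer and overlaid with 10 mL of the seeded agar (double-layer method). Plates were incubated 2 days at 30 °C, and inhibition zone diameters were measured.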

Experiment [6] concerns Escherichia coli. The experiment in a line: Antimicrobial activity against Escherichia coli ATCC 25922 by microbroth dilution assay. The experiment is classed as functional.
A further experiment relates to Staphylococcus aureus. In words: Antimicrobial activity against methicillin-resistant Staphylococcus aureus ATCC 43300 by microbroth dilution assay. In kind it is functional.
Experiment [7] is described as follows: Cytotoxicity against human […] cells after 72 hrs by MTT assay. The experiment is classed as functional, cell-based. The gist of the method: as §1
Experiment [8] concerns Escherichia coli. The experiment in a line: Inhibition of Escherichia coli topoisomerase-2-mediated DNA cleavage after 15 mins by agarose gel electrophoresis.
In the next experiment the test system is Acinetobacter baumannii. The experiment in a line: Antimicrobial activity against Acinetobacter baumannii ATCC 19606 by microbroth dilution assay. The following applies: ATCC 19606 = CIP 70.34 = JCM 6841. In kind it is functional.
Another experiment concerns Cryptococcus neoformans. In words: Antimicrobial activity against Cryptococcus neoformans ATCC 66031 by microbroth dilution assay. In kind it is functional.
Another experiment relates to Klebsiella pneumoniae. The experiment in a line: Antimicrobial activity against Klebsiella pneumoniae ATCC 13883 by microbroth dilution assay. The experiment is classed as functional.
Experiment [9] relates to Streptomyces scabiei. In words: Antimicrobial activity against Streptomyces scabies LK 82 at 25 ug/disk after 2 days by disk diffusion assay. The experiment is classed as functional. The gist of the method: as §2
The next experiment deals with Candida albicans. The experiment in a line: Antimicrobial activity against Candida albicans ATCC 10231 by microbroth dilution assay. The experiment is classed as functional.

Sequence of DNA topoisomerase 2-alpha (Homo sapiens) (P11388 whole entry): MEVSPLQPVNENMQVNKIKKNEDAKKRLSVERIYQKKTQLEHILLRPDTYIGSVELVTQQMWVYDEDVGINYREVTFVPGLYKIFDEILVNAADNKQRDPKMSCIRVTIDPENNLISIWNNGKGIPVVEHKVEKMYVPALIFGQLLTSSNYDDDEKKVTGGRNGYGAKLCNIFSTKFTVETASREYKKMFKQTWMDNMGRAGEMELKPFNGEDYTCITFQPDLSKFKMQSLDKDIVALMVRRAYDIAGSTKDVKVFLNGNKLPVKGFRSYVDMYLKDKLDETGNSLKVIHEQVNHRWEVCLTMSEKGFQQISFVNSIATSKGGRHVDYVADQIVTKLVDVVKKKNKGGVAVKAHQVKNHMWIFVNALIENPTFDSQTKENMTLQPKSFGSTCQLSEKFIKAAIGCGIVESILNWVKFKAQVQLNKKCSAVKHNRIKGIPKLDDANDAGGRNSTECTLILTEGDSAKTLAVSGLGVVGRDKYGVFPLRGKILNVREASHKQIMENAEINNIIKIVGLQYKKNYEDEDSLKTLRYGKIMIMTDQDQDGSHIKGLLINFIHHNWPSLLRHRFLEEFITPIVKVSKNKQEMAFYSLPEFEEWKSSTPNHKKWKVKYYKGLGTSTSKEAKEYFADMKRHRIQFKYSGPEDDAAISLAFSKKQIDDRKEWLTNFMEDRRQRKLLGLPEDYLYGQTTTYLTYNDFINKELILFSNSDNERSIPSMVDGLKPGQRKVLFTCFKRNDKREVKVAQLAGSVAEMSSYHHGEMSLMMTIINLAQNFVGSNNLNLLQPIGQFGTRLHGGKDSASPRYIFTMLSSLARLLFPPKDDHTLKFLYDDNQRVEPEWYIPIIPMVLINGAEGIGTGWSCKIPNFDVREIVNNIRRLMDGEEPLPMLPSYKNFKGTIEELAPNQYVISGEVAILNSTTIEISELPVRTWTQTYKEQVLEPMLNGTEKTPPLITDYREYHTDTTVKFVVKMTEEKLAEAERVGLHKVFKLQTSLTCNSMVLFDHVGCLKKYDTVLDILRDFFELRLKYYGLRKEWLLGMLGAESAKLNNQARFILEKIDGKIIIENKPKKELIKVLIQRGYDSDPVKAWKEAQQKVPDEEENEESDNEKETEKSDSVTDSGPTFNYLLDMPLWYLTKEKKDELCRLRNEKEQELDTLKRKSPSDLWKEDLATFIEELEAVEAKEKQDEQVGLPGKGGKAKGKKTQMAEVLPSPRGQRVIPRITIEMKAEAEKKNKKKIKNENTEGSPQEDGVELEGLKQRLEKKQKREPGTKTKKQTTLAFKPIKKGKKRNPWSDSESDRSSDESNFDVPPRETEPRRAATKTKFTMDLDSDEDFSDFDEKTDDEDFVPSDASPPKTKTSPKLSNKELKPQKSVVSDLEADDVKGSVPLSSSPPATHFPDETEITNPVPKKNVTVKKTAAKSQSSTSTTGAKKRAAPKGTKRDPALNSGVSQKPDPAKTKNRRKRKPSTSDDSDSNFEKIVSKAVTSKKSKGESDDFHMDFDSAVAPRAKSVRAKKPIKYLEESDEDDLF

Consider `C[C@@H]1O[C@@H](OC(=O)c2cccc3nc4c(C(=O)O[C@@H]5O[C@@H](C)[C@H](O)[C@@H](O)[C@H]5O)cccc4nc23)[C@H](O)[C@H](O)[C@H]1O` [SOPHENAZINE A], for which the EC50 in the experiment on Vero turned out to be 84 µM; in experiment [7], 18 µM. Also, the MIC with Pseudomonas aeruginosa, against Enterococcus faecalis, against Bacillus spizizenii, against Escherichia coli [6], against Staphylococcus aureus and against Acinetobacter baumannii was above 25 µg/mL in each case. For the same molecule, the MIC with Cryptococcus neoformans, against Klebsiella pneumoniae and against Candida albicans was above 25 µg/mL in each case. The inhibition entry (in [1]; in experiment [2]; in experiment [3]; in experiment [4]; in the experiment with Escherichia coli [8]) was “inactive” each time. The result in the experiment on Streptomyces scabiei [5] and in the experiment with Streptomyces scabiei [9] was inactive.
